These results are taken from ChEMBL document CHEMBL1121586, “Synthesis, biological activity, and structure--activity/toxicity relationships of a series of terphenyl analogues of hemicholinium-3 and acetyl-seco-hemicholinium-3. 3” (J Med Chem, 1980).

The nature of data set [1]: Ratio of terphenyl LD50 doses to biphenyl analogues in charles river CD-1 strain adult male albino mice. Type of data set: ADME, organism-based. The following applies: CD-1, mouse, in vivo.
A short description of data set [2]: Ratio of terphenyl LD50 doses to biphenyl HC-3 in charles river CD-1 strain adult male albino mice. The data set is classed as ADME, organism-based. The following applies: CD-1, mouse, in vivo.
Data set [3] has as its system Mus musculus. Put plainly: Tested for percentage mortality in charles river CD-1 strain adult male albino mice after introducing antagonist neostigmine at intraperitoneal dosage of 0.2 mg/kg, 1 min prior to compound. The following applies: ip. Type of data set: functional. The arrangement: concentration or dose not given beside the values.
The nature of data set [4]: Tested for biphenyl analogue in charles river CD-1 strain adult male albino mice after intraperitoneal administration. Type of data set: ADME, organism-based. The following applies: CD-1, mouse, in vivo, ip.
Data set [5] deals with Mus musculus. Put plainly: Tested for percentage mortality in charles river CD-1 strain adult male albino mice after introducing antagonist choline at intraperitoneal dosage of 20 mg/kg, 1 min prior to compound. The arrangement: concentration or dose not given beside the values. The data set is classed as functional. The following applies: ip.
The nature of data set [6]: Tested for terphenyl analogue in charles river CD-1 strain adult male albino mice after intraperitoneal administration. The data set is classed as ADME, organism-based. The following applies: CD-1, mouse, in vivo, ip. In outline: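 Adult male albino Charles River CD-1 mice (20-30 g) were dosed ip with a suspension in 0.8% (w/v) sodium carboxymethylcellulose in 0.9% NaCl. The LD50 was estimated by Finney's staircase sampling method, which allows for variation in LD50 with time of day, and is reported with 95% confidence limits.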

Data set [7] deals with Mus musculus. The data set can be described thus: Tested for percentage mortality in charles river CD-1 strain adult male albino mice after introducing antagonist choline at intraperitoneal dosage of 20 mg/kg, 1 min prior to compound; b represents Least toxic. The arrangement: dose 20 mg/kg. Type of data set: functional, organism-based.
Data set [8] relates to Mus musculus. Put plainly: Tested for terphenyl analogue in charles river CD-1 strain adult male albino mice after intraperitoneal administration; b represents Least toxic. Type of data set: ADME, organism-based. The following applies: in vivo, ip.
Data set [9] relates to Mus musculus. Put plainly: Tested for percentage mortality in charles river CD-1 strain adult male albino mice after introducing antagonist neostigmine at intraperitoneal dosage of 0.2 mg/kg, 1 min prior to compound; b represents Least toxic. The arrangement: dose 0.2 mg/kg. The data set is classed as functional, organism-based.

As a reminder, the mortality is the share of the test organisms that died. By LD50 is commonly meant the dose at which mortality reaches 50%. With `CC(=O)SCC[N+](C)(C)CC(=O)c1ccc(-c2ccc(-c3ccc(C(=O)C[N+](C)(C)CCSC(C)=O)cc3)cc2)cc1.[Br-].[Br-]`, the selectivity ratio in data set [1] turned out to be 22.9; in data set [2], 23.5. Moreover, the figures for the mortality in the data set with Mus musculus [3] and with Mus musculus [5] were 80% and 60%, respectively. The LD50 in data set [4] worked out at 0.133 mg/kg; in data set [6], 3.05 mg/kg.
In the case of `C[N+](C)(CCS)CC(=O)c1ccc(-c2ccc(-c3ccc(C(=O)C[N+](C)(C)CCS)cc3)cc2)cc1.[Br-].[Br-]`, the Mortality entry in the data set with Mus musculus [7] and in the data set with Mus musculus [9] was “Toxic” in each case. Further, the LD50 in [4] is 29.4 mg/kg. In the data set with Mus musculus [8], the LD95 result was “Toxic”.
As for `CCCCC[N+](C)(C)CC(=O)c1ccc(-c2ccc(-c3ccc(C(=O)C[N+](C)(C)CCCCC)cc3)cc2)cc1.[Br-].[Br-]`, the selectivity ratio in [1] amounted to 1.38; in data set [2] it was 32.8. Moreover, the mortality in the data set on Mus musculus [3] is 100%; in the data set with Mus musculus [5], 80%. Besides, the LD50 in [4] is 5.6 mg/kg; in [6] it was 5.32 mg/kg.
Consider `C[N+]1(C)CCOC(O)(c2ccc(-c3ccc(-c4ccc(C5(O)C[N+](C)(C)CCO5)cc4)cc3)cc2)C1.[Br-].[Br-]` (stereo not drawn), for which the selectivity ratio in [1] and in data set [2] was 0.82 each time. Moreover, the mortality in the data set on Mus musculus [3] was 80%; in the data set with Mus musculus [5], 70%. The LD50 in data set [4] amounted to 0.13 mg/kg; in data set [6], 0.107 mg/kg.
For `CCOCC[N+](C)(C)CC(=O)c1ccc(-c2ccc(-c3ccc(C(=O)C[N+](C)(C)CCOCC)cc3)cc2)cc1.[Br-].[Br-]`, the values for the selectivity ratio in data set [1] and in data set [2] were 9.02 and 127, respectively. The mortality with Mus musculus [3] and with Mus musculus [5] was 90% in each case. Moreover, the LD50 in [4] came out at 1.84 mg/kg; in data set [6] it was 16.6 mg/kg.
Regarding `CC(=O)OCC[N+](C)(C)CC(=O)c1ccc(-c2ccc(-c3ccc(C(=O)C[N+](C)(C)CCOC(C)=O)cc3)cc2)cc1.[Br-].[Br-]`, the selectivity ratio came out at 2.66 in data set [1] and 2.56 in [2]. Besides, the values for the mortality with Mus musculus [3] and with Mus musculus [5] were 20% and 30%, respectively. Moreover, the LD50 in data set [4] was determined as 0.125 mg/kg; in data set [6] it was 0.333 mg/kg.
For the molecule `CC(=O)CCC[N+](C)(C)CC(=O)c1ccc(-c2ccc(-c3ccc(C(=O)C[N+](C)(C)CCCC(C)=O)cc3)cc2)cc1.[Br-].[Br-]`, the figures for the selectivity ratio in data set [1] and in data set [2] were 1.38 and 32.8, respectively. The LD50 was found to be 3.1 mg/kg in data set [4] and 4.27 mg/kg in data set [6].
